# Assay outcomes (PubChem)
# Rows were chosen to be rich in hits. Some 4% of all compounds tested hit in one or more screens of this group.
# MT stabilizer: stabilizes microtubules in HeLa cells; AID 2205; HeLa tubulin immunostaining HCS, 24 h; share of cells brighter than vehicle mean+2SD; % tubulin-high responders, % at 10 µM; 200,000 compounds, 0.83% hits;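 active = plate Z-score above 3 for both tubulin-high and condensed-nucleus cell shares, with cell loss under 80%, at 10 µM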;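 also: anti alpha tubulin signal scored within the nucleus-defined area of each cell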
# Cl transport mod: modulates chloride dependent transport by human KCC2; KCC2 cells, thallium flux FluoZin-2 fluorescence; 190,000 compounds, 2.2% hits; B-score of Tl+ flux slope (higher = more flux/activation; lower = inhibition) at 10 µM;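 active = thallium flux slope and its plate-corrected score both differing from the plate sample mean at a set confidence after two filtering rounds, in either direction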;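 also: slope of fluorescence scaled to starting intensity during 10 to 20 s after thallium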
# Target sequence (Q9H2X9 whole entry, looked up): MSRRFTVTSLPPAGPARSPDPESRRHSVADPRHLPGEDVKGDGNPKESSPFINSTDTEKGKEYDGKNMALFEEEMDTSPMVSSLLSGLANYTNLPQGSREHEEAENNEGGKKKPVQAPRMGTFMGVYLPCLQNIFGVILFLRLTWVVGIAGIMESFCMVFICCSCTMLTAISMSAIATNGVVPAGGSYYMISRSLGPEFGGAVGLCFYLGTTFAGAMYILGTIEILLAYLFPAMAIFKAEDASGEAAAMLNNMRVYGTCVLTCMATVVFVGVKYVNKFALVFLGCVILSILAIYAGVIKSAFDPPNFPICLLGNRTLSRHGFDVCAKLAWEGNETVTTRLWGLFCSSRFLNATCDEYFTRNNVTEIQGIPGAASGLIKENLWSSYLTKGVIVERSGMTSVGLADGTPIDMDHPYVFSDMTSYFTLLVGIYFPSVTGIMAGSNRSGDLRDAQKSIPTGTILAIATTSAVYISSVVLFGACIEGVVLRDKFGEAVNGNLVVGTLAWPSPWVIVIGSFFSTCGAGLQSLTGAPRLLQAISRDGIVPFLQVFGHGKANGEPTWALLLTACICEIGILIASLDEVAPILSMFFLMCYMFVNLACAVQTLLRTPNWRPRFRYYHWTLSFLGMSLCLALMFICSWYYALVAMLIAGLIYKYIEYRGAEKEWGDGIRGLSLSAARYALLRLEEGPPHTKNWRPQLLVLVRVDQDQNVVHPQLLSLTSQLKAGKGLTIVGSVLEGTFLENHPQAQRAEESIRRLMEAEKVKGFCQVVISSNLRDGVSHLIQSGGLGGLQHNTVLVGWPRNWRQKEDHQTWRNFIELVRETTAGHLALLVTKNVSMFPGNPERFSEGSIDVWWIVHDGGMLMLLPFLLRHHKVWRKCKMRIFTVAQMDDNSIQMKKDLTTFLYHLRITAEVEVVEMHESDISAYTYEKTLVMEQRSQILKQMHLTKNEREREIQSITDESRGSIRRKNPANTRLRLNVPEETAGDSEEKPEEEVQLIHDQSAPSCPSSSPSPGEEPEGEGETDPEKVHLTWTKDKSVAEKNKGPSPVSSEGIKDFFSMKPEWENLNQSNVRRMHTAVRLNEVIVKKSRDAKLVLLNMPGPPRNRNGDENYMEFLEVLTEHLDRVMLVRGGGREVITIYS
# bCat nuc transl: modulators of beta-catenin nuclear translocation. 190,000 compounds, 0.3% hits. HeLa beta-catenin nuclear translocation, immunofluorescence imaging. AID 1665. nuclear translocation activity, % at 5 µM;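 active = nuclear translocation activity above 50% at 5 µM, with a well cell count of 50 or more; inconclusive = wells under 50 cells across six images, flagged as toxic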;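 also: per-cell ratio of nuclear to cytoplasmic median beta-catenin stain intensity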
#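 Test system: HeLa cells, endogenous beta-catenin; Compound: single 5 µM dose plus 0.02–20 µM confirmation series; Times: compound exposure 24 h at 37°C; Signal: fluorescence imaging of beta-catenin antibody stain plus DAPI; Read-out: % activation, nuclear-to-cytoplasmic median beta-catenin signal ratio per cell.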
# WT yeast gro inh: growth inhibition of WT yeast, mitochondrial fusion screen; mitochondrial fusion phenotypic screen, WT strain; inhibition, % at 10 µM; 190,000 compounds, 2.1% hits; AID 1362; in the data active = inhibition above about 58%; tested in S. cerevisiae
# Pf gamet viab: inhibitors of late stage P. falciparum gametocyte viability. AID 743093. 150,000 compounds, 0.065% hits. inhibition, % at 10.9 µM. P. falciparum stage V gametocytes, ATP luminescence, 24 h;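 active = inhibition above the mean plus 3 SD of compounds within the control limits, set per campaign, cut at about 38% in these data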
# Numbers stand for hits; – = inactive; ? = inconclusive; · = not tested or not shown.
SMILES,MT stabilizer,Cl transport mod,bCat nuc transl,WT yeast gro inh,Pf gamet viab
S=C(NCc1ccccc1Cl)NC1CCCC1,–,–,·,–,–
Cc1ccc([C@@H]2[C@@H]3C(=O)N(c4ccccc4)C(=O)[C@@H]3[C@]3(C)C(=O)N(Cc4ccc(-c5ccccc5)cc4)CC(=O)N23)o1,·,·,·,·,–
CC1CCc2[nH]c3ccc(C(=O)O)cc3c2C1 (stereo unspecified),·,·,·,·,–
CC1CCCC(NC(=O)CNC(=S)N(Cc2ccccc2)Cc2cccs2)C1C (stereo unspecified),–,–,–,65,–
O=c1oc2ccccc2nc1/C=C(\O)c1ccccc1,·,–,–,·,–
CC(C)(C)NC(=O)C(=O)N/N=C/c1ccc(Br)cc1,–,·,–,–,·
O=c1cc(N2CCCCC2)c(-c2ccccc2)nn1Cc1ccccc1Cl,–,–,·,88,–
Cc1ccc2c(c1)c1c(n2CC(O)Cn2nc(C)c(Br)c2C)CCCC1 (stereo unspecified),–,–,–,76,–
Cc1sc2ncnc(SCC(=O)N(C)C3CCS(=O)(=O)C3)c2c1C (stereo unspecified),–,–,–,–,–
CC1=CC(=C2C=CC(=O)C=C2)C=C(C)N1C,·,–,–,·,·
NC(=S)Nc1cccc2[nH]ccc12,–,–,–,–,–
COc1cccc(/C=C/C(=O)OCC(=O)N2c3ccccc3NC(=O)C2(C)C)c1,–,–,–,–,–
COc1cccc(C(=S)N2CCCC2)c1OC,·,·,·,·,–
Cc1ccc2oc(=O)c3cc(C(=O)N4CCN(C(=O)c5ccco5)CC4)sc3c2c1,–,-2.5,–,–,·
CC(=O)Nc1ccc(CN2CCc3c([nH]c4ccccc34)C2c2ccccn2)cc1 (stereo unspecified),9.9,–,–,–,–
COc1ccc(CCn2c(C(C)C)nc3c(c(=O)c4ccccc4n3C)c2=O)cc1,–,-4.25,–,–,·
Cc1nc(NC2=NCN(Cc3ccccc3)CN2)nc2ccccc12,·,·,–,·,·
Cc1ccn2c(NC3CCCC3)c(-c3ccccn3)nc2c1,–,–,–,76,–
CC(=O)NC(=S)NNC(=O)COc1ccc(Br)cc1,–,–,–,–,·
COC(=O)c1ccc(-c2nc3ccccc3o2)cc1,·,·,–,·,·
COc1cc2c(cc1NC(=S)Nc1cccc3ccccc13)oc1ccccc12,–,–,–,69,·
Cc1sc2nc(CN(Cc3cccs3)C(=O)NC3CCCCC3)[nH]c(=O)c2c1C,–,–,–,66,–
COc1ccc(OC)c(S(=O)(=O)Nc2ccc(Oc3ccccc3)cc2)c1,–,–,–,63.5,–
Fc1ccc(NC(=S)N/N=C/c2ccc(F)c(F)c2)c(F)c1,–,20,–,–,–
O=C(Nc1ccc2snnc2c1)Nc1cccc2ccccc12,–,·,–,89,–
SMILES,MT stabilizer,Cl transport mod,bCat nuc transl,WT yeast gro inh,Pf gamet viab
CCCCCCc1nc2ccccc2c(=O)n1NC(=O)c1c(O)c2cccc3c2n(c1=O)CCC3,–,–,·,65,·
CC(C)Oc1ccc(C(=O)NC2(C(F)(F)F)NC(=O)N(CCCc3ccccc3)C2=O)cc1 (stereo unspecified),–,–,–,65,–
Cc1ccc(C(=O)c2cc([N+](=O)[O-])ccc2N2CCCCC2)cc1,–,–,72,–,–
O=C(C1=COCCO1)N1CCN(C(c2ccccc2)c2ccccc2)CC1,–,–,–,–,·
O=C(CC1N=C(Cc2ccccc2)NNC1=O)N/N=C/c1ccc([N+](=O)[O-])cc1 (stereo unspecified),–,–,–,–,–
O=C(c1cnn2c(C(F)F)cc(-c3ccccc3)nc12)N1CCc2ccccc2C1,–,–,–,77.9,–
COc1ccc(NC(=S)N(CCCN2CCCC2)Cc2cccn2Cc2ccc(Cl)cc2)cc1Cl,59.7,–,–,87.3,–
O=C(Nc1ccc(NC(=S)NC(=O)c2ccccc2F)cc1)c1cccs1,–,–,–,63,–
C/C(=N\NC(=O)c1cccc(Br)c1)c1ccc(Br)cc1,–,–,·,–,·
O=C(C(=O)N1CCN(c2cccc(Cl)c2)CC1)c1c[nH]c2ccccc12,–,–,–,–,–
COc1ccc(/C=C2\C(=O)c3ccccc3OC2c2ccccc2)cc1 (stereo unspecified),·,–,–,·,–
Cc1ccc(Oc2nc(CN3CCOCC3)nc3sc4c(c23)CCC(C)C4)cc1C (stereo unspecified),–,–,–,65,–
COc1ccc(C(=O)C2CCCN(C(=O)c3cc(C(C)C)no3)C2)cc1F (stereo unspecified),–,·,–,–,–
COc1cccc(-n2c([S-])c(C(=O)Nc3ccc(C(F)(F)F)cc3)[n+]3ccccc23)c1,–,–,–,–,·
COc1cnc(-c2ccccn2)nc1Oc1ccc(Cl)c2ccccc12,–,–,·,–,–
CNC1=CC(=O)CC(c2ccccc2)C1 (stereo unspecified),–,–,–,–,–
CCCc1cnc(NCCNCC(O)COc2ccc(Cl)c(Cl)c2)nc1 (stereo unspecified),·,–,–,·,–
CC1CCCN(C(c2cccs2)c2nnnn2Cc2ccccc2)C1 (stereo unspecified),–,–,–,–,·
C(=N\Nc1nc(Nc2ccccc2)nc(N2CCCCC2)n1)/c1ccco1,–,·,–,69,–
CCc1ccc(NC(=O)Cn2nnc(C(=O)NCc3cccs3)c2N)cc1,–,–,–,–,–
CC1(C)Cc2c(sc3[nH]c(=S)n(Cc4ccco4)c(=O)c23)CO1,–,9,–,–,·
Cc1cc(C)n(CC(O)Cn2c3ccc(Cl)cc3c3cc(Cl)ccc32)c(=O)n1 (stereo unspecified),–,–,–,96.8,·
COc1cc(NC(=O)c2ccc([N+](=O)[O-])o2)ccc1NC(=O)c1cccs1,–,–,–,95,–
CCN(CC)c1ccc2c(Cl)c(Br)c(=O)oc2c1,–,–,·,76.6,·
CSc1cccc(-n2cc(-c3ccc4c(c3)OCO4)[nH]c2=O)c1,19,–,162,–,·
SMILES,MT stabilizer,Cl transport mod,bCat nuc transl,WT yeast gro inh,Pf gamet viab
CCCCCCCNC1=CC(=O)CC(c2ccccc2)C1 (stereo unspecified),12,–,–,–,–
CCn1c2ccccc2c2nc3ccccc3nc21,–,·,–,–,·
CC(C)c1nc(-c2c(N)n(C)c(=O)n(C)c2=O)sc1C(=O)C(C)(C)C,–,–,–,–,·
COc1cc(CNn2cn[nH]c2=S)cc(Cl)c1OCc1ccc(F)cc1,–,–,–,66,·
CCNc1nc(NC(C)C)nc(SCCOC(=O)c2ccccc2)n1,–,–,–,–,–
O=C(c1ccc(Cl)c(Cl)c1)N1CCC(=O)N(C(COCc2ccccc2)Cc2ccccc2)CC1 (stereo unspecified),–,–,·,–,·
CCOc1cc(C#N)c(NC(=O)c2cccnc2)cc1OCC,39,–,·,–,–
CN1CCN(c2ccc(Cl)cc2NC(=O)/C=C/c2ccc(F)cc2)CC1,–,–,–,82.7,–
CC(c1cccs1)N(Cc1ccco1)C(=S)Nc1ccc(F)c(Cl)c1 (stereo unspecified),–,–,–,78,–
CN(C)c1ccc(C(c2ccc(N(C)C)cc2)c2ccc([N+](=O)[O-])cc2)cc1,·,–,–,·,–
CC(C)Cn1c(=O)c(C2=NS(=O)(=O)c3ccccc3N2)c(O)c2ccccc21,–,8.77,·,·,·
Cn1cccc1C(=O)OCC(=O)N1c2ccccc2NC(=O)C1(C)C,–,–,–,–,·
O=C(NC1=NCCS1)c1cccc(OC(F)F)c1,–,–,–,–,–
CCCc1ccc(Oc2c(-c3ccc(O)c(C)c3O)n[nH]c2C)cc1,–,–,–,89.7,–
N#Cc1c(-c2ccccc2)c(-c2ccccc2)nn(CC(=O)NNC(=O)Nc2ccc(Cl)c(Cl)c2)c1=O,21,–,–,–,·
CCCCCC1CC(CC(=O)NC(=S)Nc2ccccc2Cl)C(=O)O1 (stereo unspecified),–,–,–,61,–
CCOc1ccc(-c2c(=O)n(OCc3ccc([N+](=O)[O-])cc3)c3ccccc3[n+]2[O-])cc1,–,–,–,–,·
Clc1ccc(/C=C/c2nc3ccccc3[nH]2)c(Cl)c1,–,·,–,–,–
